Source: PubChem BioAssay (several laboratories)
Sampled rows, rich in hits. Any-hit rate of the full collection: about 1.9%.
procasp7 counter: counter-screen for procaspase-3 activators: activators of human procaspase-7 | actives 0.093% (n = 330,000) | recombinant procaspase-7, Ac-DEVD-pNA absorbance 405 nm; D23A/D198A/D206A triple mutant, cannot self-cleave; scale: DMSO 0, 5 µM enzyme 100 | activation, % at 8.5 µM | P55210;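 active = percent activation above the screen-wide mean plus 3 SD, cut at about 25% in these data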
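Material: Procaspase-7 triple mutant (PC-7 D3A) | Quantity: 2 µM procaspase-7 mutant as dispensed | Reagent: DEVD-pNA substrate | Times: 1 h preincubation, 2 h reaction | Technique: 405 nm absorbance of p-nitroaniline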
procasp3 activ: activators of human procaspase-3 | activation, % at 8.5 µM | recombinant procaspase-3 D3A, Ac-DEVD-pNA absorbance 405 nm | actives 0.11% (n = 330,000);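 active = activation above the mean of all tested compounds plus 3 SD, cut at about 21% in these data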;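 note: 0% = DMSO alone and 100% = DMSO wells spiked with extra 5 µM PC-3 D3A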
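Assay system – Procaspase-3 D3A mutant · Benchmarks – DMSO low control, extra-enzyme high control · Technique – 405 nm absorbance of p-nitroaniline, reads at 0 and 120 min · Doses – 8.5 µM nominal · Measure – % activation between DMSO and enzyme-spiked controls · Also added – Ac-DEVD-pNA chromogenic peptide substrate · Schedule – 1 h compound preincubation, 2 h substrate hydrolysis at 25 °C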
Calb FLC: affects C. albicans growth with fluconazole; C. albicans CaCi-2 + fluconazole, Alamar Blue growth, 48 h; growth inhibition, % (no concentration beside the values); actives 0.57% (n = 300,000);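 active = growth inhibition above about 58% in most replicates, limit read from the data, passing the limit was not always enough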;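 note: all wells also contain fluconazole at 8 µg/ml as a sub-toxic cotreatment; 0% = median of DMSO wells and 100% = median of geldanamycin control wells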
Neddyl block: cullin neddylation inhibition. TR-FRET cullin neddylation, biochemical. P61081+Q13564. actives 0.58% (n = 360,000). inhibition, % at 25 µM; in the data active = inhibition above about 36%
Target sequence (P61081 whole entry, looked up): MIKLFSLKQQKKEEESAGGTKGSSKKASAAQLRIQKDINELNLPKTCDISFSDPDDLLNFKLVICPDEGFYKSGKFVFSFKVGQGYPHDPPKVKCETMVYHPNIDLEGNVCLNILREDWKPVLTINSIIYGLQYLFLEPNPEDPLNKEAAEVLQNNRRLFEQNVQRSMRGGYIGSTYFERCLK
Target sequence (Q13564 whole entry, looked up): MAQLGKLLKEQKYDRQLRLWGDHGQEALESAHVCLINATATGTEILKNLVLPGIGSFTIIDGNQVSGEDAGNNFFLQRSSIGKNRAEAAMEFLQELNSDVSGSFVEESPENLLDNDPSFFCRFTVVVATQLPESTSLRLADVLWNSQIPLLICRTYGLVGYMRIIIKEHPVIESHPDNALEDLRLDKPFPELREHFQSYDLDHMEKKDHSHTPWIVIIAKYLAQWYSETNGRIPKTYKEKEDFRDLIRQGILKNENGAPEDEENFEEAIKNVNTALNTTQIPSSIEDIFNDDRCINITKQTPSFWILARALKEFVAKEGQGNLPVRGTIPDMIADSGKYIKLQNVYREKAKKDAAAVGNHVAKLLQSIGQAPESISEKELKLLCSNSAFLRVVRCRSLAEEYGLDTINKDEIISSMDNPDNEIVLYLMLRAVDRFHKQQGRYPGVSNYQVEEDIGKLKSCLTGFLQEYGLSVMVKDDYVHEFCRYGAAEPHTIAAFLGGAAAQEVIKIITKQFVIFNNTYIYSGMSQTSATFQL
GAA850 FXN act: increases GAA850 frataxin promoter reporter activity; AID 540364; activation, % at 6 µM; actives 0.56% (n = 360,000); HEK293 lucGAA850 FXN promoter luciferase reporter, 24 h; percent of 10 µM SAHA response;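 active = activation above the average of all compounds screened plus 3 SD, cutoff fixed separately per campaign, cut at about 7.5% in these data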;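 note: 0% = DMSO wells and 100% = 10 µM SAHA wells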
HIF activator: HIF pathway transcriptional activation; AID 1910; actives 0.32% (n = 300,000); activation, % at 7.5 µM (by protocol); U2OS HRE-luciferase reporter, luminescence; normalized: DMSO 0%, desferrioxamine 100%;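 active = mean activation of at least 10% of the iron chelator positive control signal, with at least half of replicates also reaching 10%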
Neddyl conf: confirmation of human cullin neddylation inhibitors; shares compounds with Neddyl block; TR-FRET cullin neddylation biochemical assay; AID 652217; calls only at 25 µM; actives 13% (n = 1,800); in the data active = inhibition above about 40%;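 note: neddylation substrate is the cullin 1 ring ligase complex with SKP2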
An asterisk follows results filed as active; i = inactive; · = not tested or not shown; + = active, no number.

SMILES	procasp7 counter	procasp3 activ	Calb FLC	Neddyl block	GAA850 FXN act	HIF activator	Neddyl conf
COc1ccc(/C=C/C(=O)NC2=NCCS2)cc1OC	0	8	12	·	5	4	·
CCc1ccc(S(=O)(=O)c2n[nH]n3c2nc(=O)c2ccccc23)cc1	20	13	35	46*	-1	0	i
COc1ccc(-c2c(C)nn3c(NC4CCCC4)cc(C)nc23)cc1OC	-7	-2	-8	48*	1	-21	i
CC(C)C[C@@]12C(=O)N(c3cccc(Cl)c3)C(=O)N1[C@H](c1ccc(Cl)cc1)[C@@H]1C(=O)N(C3CCCCC3)C(=O)[C@@H]12	-7	-2	5	-7	5	0	·
COc1cccc(/C=C/C(=O)OCC(=O)NCc2ccco2)c1	5	-2	-1	49*	2	0	i
O=C(Nc1ccccc1OC(=O)c1ccccc1)c1ccccc1	·	·	·	-9	-3	·	·
Cc1cc(Cl)n2nc(C)c(-c3ccc(Cl)cc3)c2n1	1	-1	113*	18	0	·	·
COc1ccccc1CNC(=O)c1cc(-c2cc(F)ccc2OC(C)C)n[nH]1	·	·	·	6	1	·	·
COC(=O)c1cccc([N+](=O)[O-])c1CN1CCCC(C(N)=O)C1 (stereo not drawn)	-14	0	-4	42*	0	-1	i
CN1CCc2c(sc3nc(SCC(N)=O)n(-c4ccccc4)c(=O)c23)C1	-13	-1	-4	5	-1	0	·
CC1=C(C(=O)N(C)C)CC(CC(=O)NCCCCc2ccccc2)C(=O)N1CCCN1CCCC1=O (stereo not drawn)	·	·	·	-9	2	·	·
CC(C)C[C@@H](COCc1ccc([N+](=O)[O-])cc1)N1CCN(C(=O)c2ccc(C(F)(F)F)cc2)CCC1=O	·	·	·	-13	·	·	·
Cc1ccc2cc3cc(C(=O)NCc4ccco4)oc3nc2c1	7	-1	-4	44*	1	2	i
C=CCNC(=O)/C(C#N)=C/c1c(N2CCCCCC2)nc2ccccn2c1=O	2	-5	0	48*	0	-6	i
Cc1ccc(NC(=S)c2nc3ccccc3[nH]2)cc1	-8	2	85*	-15	5	-1	·
Cc1cccc(NS(=O)(=O)c2ccccc2)n1	6	0	-12	42*	1	0	i
Cn1c(=O)c(-c2ccccc2)nc2ccccc21	-7	-3	7	58*	2	1	+
CC(C)[C@H](NC(=O)[C@@H]1CSC2c3ccccc3C(=O)N21)C(=O)N1CCCCC1 (stereo partly drawn)	2	4	-1	7	-1	0	·
COc1ccc(OC)c(NC=C2C(=O)OC3(CCCCC3)OC2=O)c1	-9	-8	6	52*	0	0	i
CCOc1ccc2[nH]c3ncccc3c(=O)c2c1	-1	-4	14	47*	2	1	+
Cc1cc(SCC(=O)N2c3ccccc3NC(=O)CC2C)nc2ccccc12 (stereo not drawn)	·	·	·	-78	-1	·	·
CC(=O)c1ccc(OCCCC(=O)NCCc2ccccc2)cc1	-6	1	-5	5	1	2	·
O=C(O)[C@@H]1Cc2c([nH]c3ccccc23)C2CCC(=O)N21 (stereo partly drawn)	-6	0	-11	52*	2	2	i
O=C1Nc2ccc(S(=O)(=O)N3CCCCCC3)c3cccc1c23	-9	-7	-11	36	1	-1	·
O=C(Nc1nc2c(F)cccc2s1)c1ccco1	4	0	3	29	-2	2	·
CCOC(=O)CSc1ccc(C(=O)NCCCN2CCOCC2)cc1[N+](=O)[O-]	-7	-6	-2	-23	2	-1	·
CCNC(=O)C1CCCN(Cc2ccc(C)c3ccccc23)CC1 (stereo not drawn)	·	·	·	-12	-2	·	·
